According to article PMC9465827 (ACS Medicinal Chemistry Letters, 2022):
Values after ≈ are worked out from the molar mass of the structure shown.

Key:
Kinetic solubility = format: physicochemical; conditions: PBS buffer, pH 7.4, aqueous buffer, kinetic from dmso stock
[1] = system: Madin-Darby canine kidney (MDCK) cells with canine MDR1 knocked out; experiment: MDCK permeability assay; format: in vitro ADME; conditions: apical to basolateral direction
Summary of the method: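 MDCK cells with endogenous canine MDR1 knocked out. Transport of the test compound was measured in the apical-to-basolateral direction. Permeability was reported in 10^-6 cm/s. Data were accepted only when compound recovery was 70%-130%.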

Structure (SMILES) | solubility kinetic at 24 h (Kinetic solubility) | permeability (passive diffusion rate), level in words [1]
O=C(Nc1ccc([C@H]2[C@@H](F)[C@@H](F)C[C@@H](F)[C@H]2F)cc1)c1cn[nH]c1 [J-1b] | 136 µM (≈ 46.4 µg/mL) | 
O=C(Cn1ccnc1)Nc1ccc(C2CCCCC2)cc1 [1c] |  | high
CC(=O)N1CC(C(=O)Nc2ccc(C3CCCCC3)cc2)C1 [1i] |  | high
CN(Cc1cccnc1)C(=O)c1ccc(C2CCCCC2)cc1 [2c'] |  | highly permeable
CN(Cc1cccnc1)C(=O)c1ccc([C@H]2[C@@H](F)[C@@H](F)C[C@@H](F)[C@H]2F)cc1 [J-2c'] |  | highly permeable
